Calls of active or inactive are those of the source.
How the values were obtained:
Gardnerella vaginalis [1] = assay: Antibacterial activity against Gardnerella vaginalis-mediated vaginal infection in woman assessed as effect on vaginal pH at 5% treated via intravaginal gels every 12 hrs for 2 days measured post application; format: functional, organism-based; conditions: Vagina
Outline: (§1)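 Women self-applied vaginal gels containing 0, 0.5 or 5% GML in a warming-gel vehicle every 12 h for 2 days. Vaginal pH was measured at visit 1 (before the first dose) and visit 2, and the two visits were compared.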

Candida albicans [2] = assay: Antifungal activity against Candida albicans SC5314 assessed as => 3-log drop in number of fungal CFU/ml at 100 ug/ml after 4 to 8 hrs; format: functional, organism-based
Outline: (§2)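 Candida species (C. albicans SC5314 and clinical isolates, C. glabrata, C. kefyr, C. parapsilosis, C. tropicalis, C. krusei) grown 24 h at 37°C with 200 rpm shaking in 25 ml Todd Hewitt broth with GML at 0, 50, 100 or 500 μg/ml. CFU were counted at time points by serial dilution and plating. Fungicidal was defined as a ≥3-log CFU/ml drop.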

Gardnerella vaginalis [3] = assay: Antibacterial activity against Gardnerella vaginalis assessed as => 3-log drop in number of fungal CFU/ml at 1 to 10 ug/ml after 24 hrs; format: functional, organism-based
Homo sapiens [4] = organism: Homo sapiens; assay: Toxicity in woman with Candida-mediated vaginal infection assessed as adverse events at 5% treated via intravaginal gels every 12 hrs for 2 days measured post application; format: organism-based, Vagina; conditions: in vivo, other
Candida tropicalis = assay: Antifungal activity against Candida tropicalis assessed as => 3-log drop in number of fungal CFU/ml at 500 ug/ml after 4 to 8 hrs; format: functional, organism-based; outline: as §2
Gardnerella vaginalis [5] = assay: Antibacterial activity against Gardnerella vaginalis-mediated vaginal infection in woman at 5% treated via intravaginal gels every 12 hrs for 2 days measured post application; format: functional, organism-based; conditions: Vagina
Outline: (§3)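 Double-blind randomized study. Women self-applied intravaginal gel (warming-gel vehicle) with 0, 0.5 or 5% GML every 12 h for 2 days. Swabs were taken before and just after the first dose and 12 h after the last dose, placed in 1 ml Todd Hewitt broth, serially diluted and plated on chocolate agar (37°C, 7% CO2, up to 3 days). Organisms were identified by colony features as CFU/ml secretions, visit 1 vs visit 2. Detection limit 10^2 CFU/ml.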

Gardnerella vaginalis [6] = assay: Antibacterial activity against Gardnerella vaginalis-mediated vaginal infection in woman at 0.5% treated via intravaginal gels every 12 hrs for 2 days measured post application; format: functional, organism-based; conditions: Vagina; outline: as §3
Pichia kudriavzevii = assay: Antifungal activity against Candida krusei assessed as => 3-log drop in number of fungal CFU/ml at 500 ug/ml after 4 to 8 hrs; format: functional, organism-based; outline: as §2
Homo sapiens [7] = organism: Homo sapiens; assay: Toxicity in woman with Gardnerella vaginalis-mediated vaginal infection assessed as adverse events at 5% treated via intravaginal gels every 12 hrs for 2 days measured post application; format: organism-based, Vagina; conditions: in vivo, other
Candida [8] = assay: Antifungal activity against Candida-mediated vaginal infection in woman assessed as effect on vaginal pH at 0.5% treated via intravaginal gels every 12 hrs for 2 days measured post application; format: functional, organism-based; conditions: Vagina; outline: as §1
Lactobacillus [9] = assay: Antibacterial activity against Lactobacillus-mediated vaginal infection in woman assessed as effect on vaginal pH at 5% treated via intravaginal gels every 12 hrs for 2 days measured post application; format: functional; conditions: Vagina; outline: as §1
Gardnerella vaginalis [10] = assay: Antibacterial activity against Gardnerella vaginalis-mediated vaginal infection in woman assessed as effect on vaginal pH at 0.5% treated via intravaginal gels every 12 hrs for 2 days measured post application; format: functional, organism-based; conditions: Vagina; outline: as §1
Lactobacillus [11] = assay: Antibacterial activity against Lactobacillus-mediated vaginal infection in woman at 5% treated via intravaginal gels every 12 hrs for 2 days measured post application; format: functional; conditions: Vagina; outline: as §3
Candida albicans [12] = assay: Antifungal activity against Candida albicans SC5314 clinical isolate at 100 ug/ml after 24 hrs; format: functional, organism-based; outline: as §2
Homo sapiens [13] = organism: Homo sapiens; assay: Toxicity in woman with vaginal infection assessed as adverse events at 5% treated via intravaginal gels every 12 hrs for 2 days measured post application; conditions: in vivo, other
Lactobacillus [14] = assay: Antibacterial activity against Lactobacillus-mediated vaginal infection in woman at 0.5% treated via intravaginal gels every 12 hrs for 2 days measured post application; format: functional; conditions: Vagina; outline: as §3
Candida parapsilosis = assay: Antifungal activity against Candida parapsilosis assessed as => 3-log drop in number of fungal CFU/ml at 500 ug/ml after 4 to 8 hrs; format: functional, organism-based; outline: as §2
Candida [15] = assay: Antifungal activity against Candida-mediated vaginal infection in woman at 5% treated via intravaginal gels every 12 hrs for 2 days measured post application; format: functional, organism-based; conditions: Vagina; outline: as §3
Candida [16] = assay: Antifungal activity against Candida-mediated vaginal infection in woman at 0.5% treated via intravaginal gels every 12 hrs for 2 days measured post application; format: functional, organism-based; conditions: Vagina; outline: as §3
Nakaseomyces glabratus = assay: Antifungal activity against Candida glabrata assessed as => 3-log drop in number of fungal CFU/ml at 500 ug/ml after 4 to 8 hrs; format: functional, organism-based; outline: as §2
Candida [17] = assay: Antifungal activity against Candida-mediated vaginal infection in woman assessed as effect on vaginal pH at 5% treated via intravaginal gels every 12 hrs for 2 days measured post application; format: functional, organism-based; conditions: Vagina; outline: as §1
Lactobacillus [18] = assay: Antibacterial activity against Lactobacillus-mediated vaginal infection in woman assessed as effect on vaginal pH at 0.5% treated via intravaginal gels every 12 hrs for 2 days measured post application; format: functional; conditions: Vagina; outline: as §1
Kluyveromyces marxianus = assay: Antifungal activity against Candida pseudotropicalis kefyr assessed as => 3-log drop in number of fungal CFU/ml at 100 ug/ml after 4 to 8 hrs; format: functional, organism-based; outline: as §2

Structure (SMILES): CCCCCCCCCCCC(=O)OCC(O)CO (stereo not drawn) [GLYCEROL MONOLAURATE]
- Activity (Gardnerella vaginalis [1]): inactive
- Activity (Candida albicans [2]): Active
- Activity (Gardnerella vaginalis [3]): Active
- Activity (Homo sapiens [4]): Non-toxic
- Activity (Candida tropicalis): Active
- Activity (Gardnerella vaginalis [5]): Active
- Activity (Gardnerella vaginalis [6]): Active
- Activity (Pichia kudriavzevii): Active
- Activity (Homo sapiens [7]): Non-toxic
- Activity (Candida [8]): inactive
- Activity (Lactobacillus [9]): inactive
- Activity (Gardnerella vaginalis [10]): inactive
- Activity (Lactobacillus [11]): inactive
- Activity (Candida albicans [12]): Active
- Activity (Homo sapiens [13]): Non-toxic
- Activity (Lactobacillus [14]): inactive
- Activity (Candida parapsilosis): Active
- Activity (Candida [15]): Active
- Activity (Candida [16]): Active
- Activity (Nakaseomyces glabratus): Active
- Activity (Candida [17]): inactive
- Activity (Lactobacillus [18]): inactive
- Activity (Kluyveromyces marxianus): Active

Source: ChEMBL document CHEMBL1240373, “Glycerol monolaurate inhibits Candida and Gardnerella vaginalis in vitro and in vivo but not Lactobacillus” (Antimicrob Agents Chemother, 2010)
